Results: ChEMBL document CHEMBL2203279, “Synthesis and pharmacokinetic profile of rhein- boswellic acid conjugate” (Bioorg Med Chem Lett, 2012)

Assays:
[1] = Drug excretion in po dosed Wistar rat feces assessed as boswellic acid up to 24 hrs; type: ADME, organism-based; conditions: in vivo
Procedure, shortened: (§1)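 Wistar rats given prodrug 2.5 mg in 0.5 mL saline orally after overnight fast; urine and feces collected from metabolic cages at intervals over 24 h and pooled. Urine diluted 10-fold and feces 100-fold in phosphate buffer pH 7.4, then analysed by RP-HPLC for intact prodrug, rhein and boswellic acid as percent.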

[2] = Drug excretion in po dosed Wistar rat feces up to 24 hrs; type: ADME, organism-based; conditions: faeces, read-out: Drug excretion; procedure, shortened: as §1
[3] = Drug excretion in po dosed Wistar rat feces assessed as rhein up to 24 hrs; type: ADME, organism-based; conditions: in vivo; procedure, shortened: as §1
[4] = Drug excretion in po dosed Wistar rat urine assessed as rhein up to 24 hrs; type: ADME, organism-based; conditions: in vivo; procedure, shortened: as §1
[5] = Drug excretion in po dosed Wistar rat urine assessed as boswellic acid up to 24 hrs; type: ADME, organism-based; conditions: in vivo; procedure, shortened: as §1
[6] = Drug excretion in po dosed Wistar rat urine up to 24 hrs; type: ADME, organism-based; conditions: read-out: Drug excretion; procedure, shortened: as §1
Blood [7] = assay: Prodrug conversion in po dosed Wistar rat blood assessed as boswellic acid production from 4 to 7 hrs; type: ADME, organism-based; conditions: in vivo
Procedure, shortened: (§2)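 Overnight-fasted Wistar rats (water allowed) given prodrug 2.5 mg in 0.5 mL saline orally. Blood taken by retro-orbital puncture at intervals over up to 8 h, processed by methanol protein precipitation and centrifugation, and analysed by RP-HPLC for intact prodrug, rhein and boswellic acid, expressed as percent of administered dose.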

Blood [8] = assay: Prodrug conversion in po dosed Wistar rat blood assessed as rhein production from 4 to 7 hrs; type: ADME, organism-based; conditions: in vivo; procedure, shortened: as §2
Blood [9] = assay: Drug uptake in po dosed Wistar rat blood at 7 hrs; type: ADME, organism-based; conditions: in vivo; procedure, shortened: as §2
Blood [10] = assay: Drug uptake in po dosed Wistar rat blood at 5 hrs; type: ADME, organism-based; conditions: in vivo; procedure, shortened: as §2
Blood [11] = assay: Drug uptake in po dosed Wistar rat blood at 6 hrs; type: ADME, organism-based; conditions: in vivo; procedure, shortened: as §2
Blood [12] = assay: Drug uptake in po dosed Wistar rat blood at 4 hrs; type: ADME, organism-based; conditions: in vivo; procedure, shortened: as §2
Blood [13] = assay: Drug uptake in po dosed Wistar rat blood at 3 hrs; type: ADME, organism-based; conditions: in vivo; procedure, shortened: as §2
Blood [14] = assay: Drug uptake in po dosed Wistar rat blood at 2 hrs; type: ADME, organism-based; conditions: in vivo; procedure, shortened: as §2
Plasma = assay: Prodrug conversion in 80% human plasma assessed as half life of hydrolysis; type: ADME, cell-free
Procedure, shortened: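 80% human plasma prepared in 0.05 M phosphate buffer pH 7.4; prodrug methanol stock (250 µg/mL) mixed 1:1 with plasma and incubated at 37 ± 0.5 °C over 7 h. At intervals, centrifuged cold, supernatant protein-precipitated with methanol, recentrifuged, filtered and analysed by RP-HPLC for residual prodrug and released rhein/boswellic acid. Rate constant from log residual prodrug vs time; triplicate.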

Intestine = assay: Prodrug conversion in rat small intestine homogenate assessed as half life of hydrolysis; type: ADME, tissue-based; conditions: tissue homogenate
Procedure, shortened: (§3)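 Prodrug solution in buffer (250 µg/mL) added to rat stomach or small intestinal homogenate pre-equilibrated at 37 ± 0.5 °C. Samples taken at intervals, centrifuged, supernatant filtered and analysed by RP-HPLC at 211 nm for residual prodrug and released rhein/boswellic acid. Rate constant from log residual prodrug vs time slope; triplicate, mean rate constant.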

Stomach = assay: Metabolic stability in rat stomach homogenate; type: ADME, tissue-based; conditions: tissue homogenate; procedure, shortened: as §3
[15] = Prodrug conversion in phosphate buffer assessed as half life of hydrolysis at pH 7.4; type: physicochemical
Procedure, shortened: (§4)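 Prodrug (10 mg) incubated in aqueous buffer (HCl pH 1.2 or phosphate pH 7.4) at 37 ± 0.5 °C, stirred at 100 rpm; aliquots withdrawn with medium replacement at intervals up to 7 h. Residual prodrug and released rhein/boswellic acid quantified by RP-HPLC at 211 nm. First-order rate constant from slope of log residual prodrug vs time; triplicate, mean taken.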

[16] = Chemical stability of the compound in HCl buffer at pH 1.2; type: physicochemical; procedure, shortened: as §4
[17] = n-Octanol-phosphate buffer partition coefficient, log P of the compound at pH 7.4; type: physicochemical
Procedure, shortened: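 Partition coefficient measured between n-octanol and phosphate buffer pH 7.4, with concentrations read by UV–visible spectrophotometry.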

| SMILES | Drug excretion [1] [%] | dose excreted at 24 h [2] [%] | Drug excretion [3] | Drug excretion [4] [%] | Drug excretion [5] [%] | dose excreted at 24 h [6] [%] | Drug metabolism (Blood [7]) | Drug metabolism (Blood [8]) | Drug uptake (Blood [9]) [%] | Drug uptake (Blood [10]) [%] | Drug uptake (Blood [11]) [%] | Drug uptake (Blood [12]) [%] | Drug uptake (Blood [13]) [%] | Drug uptake (Blood [14]) [%] | t1/2 (Plasma) [h] | t1/2 (Intestine) [h] | Stability (Stomach) | t1/2 [15] [h] | Stability [16] | logD [17] |
| --- | --- | --- | --- | --- | --- | --- | --- | --- | --- | --- | --- | --- | --- | --- | --- | --- | --- | --- | --- | --- |
| CC1(C)CC[C@]2(C)CC[C@]3(C)C(=CC[C@@H]4[C@@]5(C)CC[C@@H](O)[C@](C)(C(=O)Oc6cccc7c6C(=O)c6c(OC(=O)[C@@]8(C)[C@H](O)CC[C@@]9(C)[C@H]8CC[C@]8(C)[C@@H]9CC=C9[C@@H]%10CC(C)(C)CC[C@]%10(C)CC[C@]98C)cc(C(=O)O)cc6C7=O)[C@@H]5CC[C@]43C)[C@@H]2C1 | 4.59 | 3.1 | Not Active | 7.1 | 8.9 | 6.2 | Active | Active | 3.4 | 22 | 12 | 34.5 | 70.43 | 93.6 | 3.102 | 2.672 | Stable | 3.205 | Stable | 2.57 |
| O=C(O)c1cc(O)c2c(c1)C(=O)c1cccc(O)c1C2=O [RHEIN] | – | – | – | – | – | – | – | – | – | – | – | – | – | – | – | – | – | – | – | 0.24 |
